In ChEMBL document CHEMBL1158750, “Merosesquiterpenes from two sponges of the genus Dysidea” (2005) one finds GI50, TGI and CC50 data, which are given here for 4 molecules.

Common to all, as to type: functional
What all share (conditions): for CC50: read-out: LC50 (the source's name)

For one test, the system named is MDA-MB-231. In words: Cytotoxicity against human MDA-MB-231 cells by SRB assay. Put shortly: (§1)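 Human tumor cell line (A-549 lung carcinoma, HT-29 colon adenocarcinoma, MDA-MB-231 mammary gland adenocarcinoma) growth and viability measured by colorimetric sulforhodamine B (SRB) staining. Parameters derived were GI50 (50% growth inhibition), TGI (total growth inhibition) and LC50 (50% cell killing).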
Background: In SRB staining, fixed cells bind dye roughly in proportion to their protein.

Another test relates to A549. In words: Cytotoxicity against human A549 cells by SRB assay. Put shortly:
as §1

Another test has as its system HT-29. In words: Cytotoxicity against human HT-29 cells by SRB assay. In short, it runs like this: as §1

By GI50 is commonly meant the concentration giving 50% growth inhibition. A low value points to greater sensitivity of the cells. In general, TGI refers to the concentration at which net growth stops. Read a high TGI as less potent growth arrest. For the molecule `CC1=CC[C@H]2C(C)(C)CCC[C@]2(C)[C@H]1C[C@H]1C(=O)C=C[C@@H]1O` [DYSIENONE], in the test with MDA-MB-231, the concentration for 50% growth inhibition (GI50) was 15.2 µM, total growth inhibition (TGI) required 16.5 µM and the CC50 was 17.9 µM. Moreover, in the test with A549, the GI50 came to 12.9 µM, net growth stopped (TGI) at 13.6 µM and the CC50 stood at 14.2 µM. Further, in the test on HT-29, the GI50 was found to be 13.6 µM, the TGI came to 14.2 µM and the CC50 came out at 15.2 µM.

Regarding `CC(=O)Oc1ccc(O)c(C[C@H]2C(C)=CC[C@H]3C(C)(C)CCC[C@]23C)c1O`, the GI50 with MDA-MB-231 was found to be 10.5 µM; with A549, 10.5 µM; in the test on HT-29 it was 11.3 µM. Besides, the TGI in the test with MDA-MB-231 was 11 µM; in the test on A549 it was 11 µM; in the test on HT-29, 12.6 µM. Further, the CC50 in the test with MDA-MB-231 came out at 11.8 µM; in the test on A549, 11.8 µM; with HT-29 it was 14 µM.

With `CC1(C)CCC[C@]2(C)[C@@H](Cc3cc(O)ccc3O)[C@](C)(O)CC[C@@H]12`, the GI50 in the test with MDA-MB-231 came to 27.7 µM; in the test with A549 it was 17.4 µM.

As for `C=C1CCC[C@H]2[C@](C)(Cc3cc(OC(C)=O)ccc3O)[C@@H](C)CC[C@]12C`, the figures for the concentration for 50% growth inhibition (GI50) in the test with MDA-MB-231 and in the test on A549 were 21 µM and 25.5 µM, respectively.
